# Results published in ChEMBL document CHEMBL1153005, “Synthesis and biological evaluation of curcumin-like diarylpentanoid analogues for anti-inflammatory, antioxidant and anti-tyrosinase activities” (Eur J Med Chem, 2009).
# Assays:
# [1] = tested on: RAW264.7; experiment: Antiinflammatory activity in mouse RAW264.7 cells assessed as inhibition of IFN-gamma/LPS-stimulated nitric oxide production after 17 to 20 hrs by Griess assay; format: functional, cell-based
# How it was run: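 RAW 264.7 cells were grown in DMEM with 10% FBS and 1% penicillin/streptomycin (5% CO₂, 37 °C). At 80–90% confluency they were scraped and seeded at 5 × 10⁴ cells/well. Nitrite was measured by Griess assay, and % NO inhibition was taken relative to the IFN-γ/LPS control. Results are the mean ± S.E.M. of three experiments; IC₅₀ values were computed from these.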
# [2] = biological target: T1, Tyrosinase (Homo sapiens, UniProt P14679); experiment: Inhibition of tyrosinase
# T1 sequence (P14679 whole entry): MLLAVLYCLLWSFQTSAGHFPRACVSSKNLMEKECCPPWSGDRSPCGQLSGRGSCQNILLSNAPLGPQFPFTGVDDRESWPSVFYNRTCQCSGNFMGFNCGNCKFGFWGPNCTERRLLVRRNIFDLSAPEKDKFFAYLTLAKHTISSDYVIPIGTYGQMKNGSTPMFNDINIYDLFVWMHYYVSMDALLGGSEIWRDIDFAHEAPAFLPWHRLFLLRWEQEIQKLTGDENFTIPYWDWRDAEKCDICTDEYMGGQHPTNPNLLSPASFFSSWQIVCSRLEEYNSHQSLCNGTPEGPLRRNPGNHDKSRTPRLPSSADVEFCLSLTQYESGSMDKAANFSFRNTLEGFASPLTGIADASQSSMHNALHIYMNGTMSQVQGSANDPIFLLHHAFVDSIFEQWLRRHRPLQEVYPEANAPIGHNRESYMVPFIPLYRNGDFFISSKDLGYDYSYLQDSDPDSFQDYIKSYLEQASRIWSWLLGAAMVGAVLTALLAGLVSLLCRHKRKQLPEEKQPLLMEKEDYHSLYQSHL
# [3] = tested on: Radical scavenging activity; experiment: Antioxidant activity assessed as DPPH free radical scavenging activity after 30 mins; format: functional
# How it was run: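 Compound stocks were made in 100% DMSO and serially diluted from 7.81 to 500. DPPH (1 mg/ml in methanol) was added, and plates were shaken gently and kept in the dark for 30 min. Absorbance was read at 517 nm, and % scavenging was calculated versus the control. Results are the mean ± S.E.M. of three runs; IC₅₀ values were calculated.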
# [4] = Antioxidant activity assessed as nitric oxide scavenging activity after 60 min by Griess assay; format: functional
# How it was run: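 Sodium nitroprusside (10 mM) was incubated alone or with test compounds (7.81–500) for 60 min under light exposure. Nitrite in the mixture was measured by Griess assay, and % NO scavenging was calculated from OD versus the control. Results are the mean ± S.E.M. of three runs; IC₅₀ values were calculated.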
# [5] = Cytotoxicity against HEMn cells; format: cell-based; conditions: human
# [6] = tested on: RAW264.7; experiment: Cytotoxicity against IFN-gamma/LPS-stimulated mouse RAW264.7 cells assessed as cell viability at 50 uM after 17 to 20 hrs by MTT assay; format: cell-based; conditions: raw264.7, 50 µM
# How it was run: (§1)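 RAW 264.7 cells were cultured and seeded as for the NO assay. In the MTT read-out, cells were incubated for 4 h at 37 °C under 5% CO₂. Formazan was dissolved in DMSO and absorbance read at 570 nm. Viability (%) = OD sample / OD control × 100. Results are the mean ± S.E.M. of three experiments.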
# [7] = tested on: RAW264.7; experiment: Cytotoxicity against IFN-gamma/LPS-stimulated mouse RAW264.7 cells assessed as cell viability at 25 uM after 17 to 20 hrs by MTT assay; format: cell-based; conditions: raw264.7, 25 µM; how it was run: as §1
# [8] = Mus musculus, RAW264.7, read-out: IC50
SMILES,IC50 ([1]; raw264.7),IC50 ([2]; read-out: IC50) [µM],IC50 ([3]; read-out: IC50) [µM],IC50 ([4]; read-out: IC50) [µM],"IC50 [1, 8] [µM]",IC50 [3],IC50 [4],IC50 [2],also measured
CC1(C)N([O])C(c2ccccc2)=[N+]([O-])C1(C)C,,,,0.57,,,,,
O=C(/C=C/c1ccc(F)cc1)/C=C/c1ccc(F)cc1,Not Active,> 250,,,,Not Active,Not Active,,
COC(=O)[C@@H](N)CCCNC(=N)N[N+](=O)[O-] [L-NAME],,,,,27.1,,,,
O=c1c(O)c(-c2ccc(O)c(O)c2)oc2cc(O)cc(O)c12 [QUERCETIN],,,41.8,,,,Not Active,,

# Now from value to molecule, other results behind:
IC50 ([1]; raw264.7),IC50 ([2]; read-out: IC50) [µM],IC50 ([3]; read-out: IC50) [µM],IC50 ([4]; read-out: IC50) [µM],"IC50 [1, 8] [µM]",IC50 [3],IC50 [4],IC50 [2],SMILES,also measured
Not Active,> 250,257,> 500,,,,,COc1cc(/C=C/C(=O)/C=C/c2ccc(O)c(OC)c2)ccc1O,
Not Active,79,> 500,> 500,,,,,O=C(/C=C/c1ccc(O)cc1)/C=C/c1ccc(O)cc1,Activity [5]: Toxic
,> 250,,,33.1,Not Active,Not Active,,COc1ccc(/C=C/C(=O)/C=C/c2ccc(OC)cc2F)c(F)c1,
,,,,13.6,Not Active,Not Active,Not Active,COc1ccc(OC)c(/C=C/C(=O)/C=C/c2cc(OC)ccc2OC)c1,Activity [6]: Toxic
,,> 500,> 500,10.2,,,Not Active,O=C(/C=C/c1ccccc1O)/C=C/c1ccccc1O,Activity [6]: Toxic; Activity [7]: Toxic
,,110,> 500,20.4,,,Not Active,COc1cc(/C=C/C(=O)CC(=O)/C=C/c2ccc(O)c(OC)c2)ccc1O [CURCUMIN],
